Laboratory results: ChEMBL document CHEMBL1144667 (2008)
Blank lines part the entries; values can stand above or below the molecule they belong to. Calls of active or inactive are those of the source. Residues, ends and D or L forms follow the SMILES beside them.

How the values were obtained:
Mus musculus [1] = assay: Decrease in body temperature in Swiss albino mouse at 3 ug, icv after 4 hrs relative to control; type: functional, organism-based
In short: (§1)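 icv doses 30 ng–3 µg (10 µL/mouse) in male Swiss albino CD1 mice; body temperature followed over 240 min. Mean body temperature over 4 h = AUC of time–response curve per mouse ÷ 240 min; ED35 = dose giving 35 °C mean over 4 h. 8 mice/group, mean ± SEM vs saline.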

Mus musculus [2] = assay: Decrease in body temperature in sc dosed Swiss albino mouse; type: functional, organism-based
In short: (§2)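 Male Swiss albino CD1 mice injected s.c. (10 mL/kg); body temperature followed over time to beyond 3 h; 8–10 mice/group, mean ± SEM vs saline; two-way repeated-measures ANOVA.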

Mus musculus [3] = assay: Decrease in body temperature in Swiss albino mouse at 1 mg/kg, sc; type: functional, organism-based; design: dose 1 mg/kg; details: TDE = time-dependent effect; in short: as §2
Mus musculus [4] = assay: Decrease in body temperature in Swiss albino mouse at 3 mg/kg, iv; type: functional, organism-based; design: dose 3 mg/kg; details: TDE = time-dependent effect
In short: (§3)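 Body temperature tracked over time after i.v. injection (10 mL/kg) in male Swiss albino CD1 mice (20–22 g); 6–8 mice/group, mean ± SEM vs saline; two-way repeated-measures ANOVA.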

Mus musculus [5] = assay: Decrease in body temperature in Swiss albino mouse at 100 ng, icv after 30 mins; type: functional, organism-based; in short: as §1
Mus musculus [6] = assay: Antinociceptive effect in icv dosed Swiss albino mouse assessed as reduction in acetic acid-induced writhing responses at 1 mg/kg, sc to 10 mg/kg, sc; type: functional, organism-based; details: in the assay text read “Swiss albino mouse” for “icv dosed Swiss albino mouse”
In short: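 Writhing in male Swiss albino CD1 mice: s.c. dosing 1–10 mg/kg (10 mL/kg) 15 min before i.p. 0.5% acetic acid; stretches counted over 5 min starting 5 min after acid. 6–8 mice/group, mean ± SEM vs saline.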

Mus musculus [7] = assay: Decrease in body temperature in iv dosed Swiss albino mouse; type: functional, organism-based; in short: as §3
Mus musculus [8] = assay: Decrease in body temperature in Swiss albino mouse at 10 mg/kg, sc; type: functional, organism-based; design: dose 10 mg/kg; details: TDE = time-dependent effect; in short: as §2
Mus musculus [9] = assay: Decrease in body temperature in Swiss albino mouse at 1 mg/kg, iv; type: functional, organism-based; design: dose 1 mg/kg; details: TDE = time-dependent effect; in short: as §3
Mus musculus [10] = assay: Analgesic activity in iv dosed Swiss Albino mouse assessed as inhibition of acetic acid-induced writhing responses; type: functional, organism-based
In short: (§4)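 Male Swiss albino CD1 mice (20–22 g); i.v. dosing 10 mL/kg, 15 min before i.p. 0.5% acetic acid; mice placed singly in large beakers, stretches counted over 5 min starting 5 min after acid. Dose–response plus time course at 0.3 mg/kg; 8–18 mice/group, mean ± SEM vs saline.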

Mus musculus [11] = assay: Decrease in body temperature in Swiss albino mouse at 3 ug, icv after 90 mins; type: functional, organism-based; in short: as §1
Mus musculus [12] = assay: Antinociceptive effect in Swiss albino mouse assessed as reduction in acetic acid-induced writhing responses at 30 mg/kg, po
Mus musculus [13] = assay: Antinociceptive effect in Swiss albino mouse assessed as reduction in paw licking latency between 300 ng to 3 ug, icv by hot plate test; type: functional, organism-based
In short: (§5)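 Hot plate at 55 ± 0.5 °C, male Swiss albino CD1 mice confined by plastic cylinder, tested 20 min after icv injection (10 µL/mouse; Haley–McCormick method); paw licking and jump latencies recorded, 240 s cutoff, each mouse tested once. Levocabastine 1350 pmol icv alone or co-given with 300 ng agonist. 6–9 mice/group, mean ± SEM vs saline.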

Mus musculus [14] = assay: Antinociceptive effect in Swiss albino mouse assessed as reduction in jump latency at 300 ng, icv after 20 mins by hot plate test; type: functional, organism-based; in short: as §5
Mus musculus [15] = assay: Antinociceptive effect in Swiss albino mouse assessed as reduction in jump latency between 300 ng to 3 ug, icv by hot plate test; type: functional, organism-based; in short: as §5
Mus musculus [16] = assay: Antinociceptive effect in Swiss albino mouse assessed as reduction in jump latency at 1350 pmol, icv after 20 mins by hot plate test; type: functional, organism-based; details: in the assay text read “300 ng” for “1350 pmol”; in short: as §5
Mus musculus [17] = assay: Decrease in body temperature in icv dosed Swiss albino mouse after 4 hrs; type: functional; in short: as §1
Mus musculus [18] = assay: Analgesic activity in Swiss Albino mouse assessed as inhibition of acetic acid-induced writhing responses at 0.3 mg/kg, iv; type: functional, organism-based; design: dose 0.3 mg/kg; in short: as §4
[19] = target: Neurotensin receptor type 1 (Rattus norvegicus) (UniProt P20789); assay: Binding affinity at rat NTS1 receptor
Sequence of Neurotensin receptor type 1 (Rattus norvegicus) (P20789 whole entry): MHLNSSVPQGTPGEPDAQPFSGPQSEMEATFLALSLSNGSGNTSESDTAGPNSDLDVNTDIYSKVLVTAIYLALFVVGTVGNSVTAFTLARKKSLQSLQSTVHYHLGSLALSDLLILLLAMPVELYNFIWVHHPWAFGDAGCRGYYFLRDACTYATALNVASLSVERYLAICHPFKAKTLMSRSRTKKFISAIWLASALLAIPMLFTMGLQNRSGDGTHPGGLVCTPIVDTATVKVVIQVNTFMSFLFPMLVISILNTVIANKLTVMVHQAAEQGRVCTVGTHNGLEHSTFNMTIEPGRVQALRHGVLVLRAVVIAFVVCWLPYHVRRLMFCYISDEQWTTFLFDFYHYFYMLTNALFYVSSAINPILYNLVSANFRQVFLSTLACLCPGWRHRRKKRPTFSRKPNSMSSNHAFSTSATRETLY

Structure (SMILES): CC[C@H](C)[C@@H]1NC(=O)[C@H](Cc2ccc(O)cc2)NC(=O)[C@@H]2CCCN2C(=O)[C@H](CCCCN)NC(=O)[C@H](CCCCN)NC(=O)[C@H](CC(C)C)NC(=O)[C@H]([C@@H](C)CC)NC(=O)[C@H](Cc2ccc(O)cc2)NC(=O)[C@@H]2CCCN2C(=O)[C@H](CCCCN)NC(=O)[C@H](CCCCN)NC(=O)[C@H](CC(C)C)NC1=O (cyclo(ILKKPYILKKPY))
Activity (Mus musculus [1]): Active
Activity (Mus musculus [2]): Dose-dependent effect
Activity (Mus musculus [3]): tde
Activity (Mus musculus [4]): tde
Activity (Mus musculus [5]): Active
Activity (Mus musculus [6]): Dose-dependent effect
Activity (Mus musculus [7]): Dose-dependent effect
Activity (Mus musculus [8]): tde
Activity (Mus musculus [9]): tde
Activity (Mus musculus [10]): Dose-dependent effect
Activity (Mus musculus [11]): Active
Activity (Mus musculus [12]): Active
Activity (Mus musculus [13]): Dose-dependent effect
Activity (Mus musculus [14]): Active
Activity (Mus musculus [15]): Dose-dependent effect
Activity (Mus musculus [16]): Active
ED35 (Mus musculus [17]): 300 ng
Activity (Mus musculus [18]): Active

Activity [19]: 0.16 nmol
Structure (SMILES): CCC(C)[C@H](NC(=O)[C@H](Cc1ccc(O)cc1)NC(=O)[C@@H]1CCCN1C(=O)[C@H](CCCNC(=N)N)NC(=O)[C@@H](N)CCCNC(=N)N)C(=O)N[C@@H](CC(C)C)C(=O)O (single isomer, unassigned)
